Measurements from different studies.
Compare with care: the assays were run in different laboratories.
Target: LIM domain kinase 1 (LIMK1, Homo sapiens, UniProt P53667)

`COc1cc(Nc2c(C#N)cnc3cc(OCCCN4CCN(C)CC4)c(OC)cc23)c(Cl)cc1Cl` gave a remaining signal of 96.4% (cell-free assay; 0.5 µM).
For `CC(C)(C)c1nc(-c2cccc(NS(=O)(=O)c3c(F)cccc3F)c2F)c(-c2ccnc(N)n2)s1`, the remaining activity was 98% (enzyme activity, inhibitor, radiometric; 1 µM).
With `O=C(Nc1cnn(-c2csc(C(=O)NC3COC3)c2)c1)Nc1ccccc1Cl` the remaining activity was 96.2% (enzyme activity, inhibitor; 5 µM).
The activity vs control of `Cc1cc(NC(=O)c2cccc3cc(-c4cccc5[nH]nc(N)c45)ccc23)ccc1F` is reported as 90% (enzyme activity, inhibitor; 0.1 µM).
`CSc1cccnc1N1CCN(Cc2nc3ccccc3[nH]2)CC1` gave a remaining binding of 100% (cell-free assay, competition with immobilised ligand; 1 µM).
The remaining signal of `O=C1Nc2ccc(Cl)cc2C1=Cc1cc(Cl)c(O)c(Cl)c1` is reported as 83.7% (cell-free assay; 0.5 µM).
With `O=C(Nc1cnn(-c2csc(C(=O)NC3COC3)c2)c1)Nc1c(F)cccc1Cl` the remaining activity was 104% (enzyme activity, inhibitor; 5 µM).
With `CCCOc1ccc([C@@H]2[C@@H](C(=O)O)[C@H](c3ccc4c(c3)OCO4)CN2CC(=O)Nc2c(CC)cccc2CC)cc1` the remaining binding was 90% (cell-free assay, competition with immobilised ligand; 1 µM).
With `CCN(CC)CCNC(=O)c1c(C)[nH]c(/C=C2\C(=O)Nc3ccc(F)cc32)c1C` the inhibition was 39% (enzyme activity, inhibitor; 10 µM).
The remaining signal of `Nc1ncnc2occ(-c3ccc(NC(=O)Nc4cc(C(F)(F)F)ccc4F)cc3)c12` is reported as 7.6% (cell-free assay, inhibitor; 20 µM).
For `N#CCCc1ccc2c(c1)-c1[nH]c3ccc([N+](=O)[O-])cc3c1CC(=O)N2`, the remaining signal was 99.9% (cell-free assay; 0.5 µM).
For `CC(C)(O)[C@H]1CC[C@H](Nc2ccc3ncc(-c4cccc(C(F)(F)F)c4)n3n2)CC1`, the remaining activity was 76.3% (enzyme activity, inhibitor; 1 µM).
The remaining binding of `Cn1nc(C(F)(F)F)cc1-c1cnc(N2CCc3cc(S(=O)(=O)Nc4c(F)cc(Cl)cc4F)cc(N4CCCC4=O)c32)nc1` is reported as 100% (cell-free assay, competition with immobilised ligand; 1 µM).
`CCCS(=O)(=O)Nc1ccc(F)c(C(=O)c2c[nH]c3ncc(-c4ccc(Cl)cc4)cc23)c1F` has an inhibition of less than 10% (enzyme activity, inhibitor; 1 µM).
The remaining binding of `CN([C@@H]1CCc2c(CC(=O)O)c3ccccc3n2C1)S(=O)(=O)c1ccc(F)cc1` is reported as 100% (cell-free assay, competition with immobilised ligand; 1 µM).
`Cn1cnc(Br)c1C1=CN(c2ncnc3[nH]cnc23)CCS1` has an inhibition of 15.2% (enzyme activity, inhibitor, radiometric; 50 nM).
`CN1CCN(c2cnc3c(C4CCN(C(=O)c5ccc(OC(F)(F)F)cc5N)CC4)ncnc3c2)CC1` gave a remaining binding of 100% (cell-free assay, competition with immobilised ligand; 1 µM).
With `CNC(=O)c1cc(Oc2ccc(NC(=O)Nc3ccc(Cl)c(C(F)(F)F)c3)cc2)ccn1` the inhibition was 29% (enzyme activity, inhibitor; 0.3 µM).
`O=C(O)[C@@H]1[C@@H](Cn2nnc3ccccc3c2=O)CC[C@H]1C(=O)c1ccc(OCCC2CCOCC2)cc1` gave a remaining binding of 100% (cell-free assay, competition with immobilised ligand; 1 µM).
For `O=C1NC(=O)c2cc(Nc3ccc(F)cc3)c(Nc3ccc(F)cc3)cc21`, the remaining signal was 95.9% (cell-free assay; 0.5 µM).
